Data set [1] relates to Aliivibrio fischeri. Kind of data set: Toxicity in Vibrio fischeri NRRL B-11177 assessed as reduction in bioluminescence after 15 mins by microtox assay. It is filed as organism-based. Conditions: NRRL B-11177, 0.25 h. In short, it runs like this: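 Microtox assay with V. fischeri. Samples made up to 500 μg·mL−1 initial in artificial seawater containing 2% acetone, then tested at 45, 22.5, 11.25 and 5.625% of initial, in triplicate. Light loss read after 15 min exposure, γ = (I0/It) − 1. EC50 taken from log γ versus log concentration regression at γ = 1.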

The subject of data set [2] is Acinetobacter baumannii. Kind of data set: Antibacterial activity against Acinetobacter baumannii by resazurin-based assay. It is filed as functional. On the technique in general: Alamar Blue is a resazurin reagent that responds to reducing activity.
The subject of data set [3] is Escherichia coli. Kind of data set: Antibacterial activity against Escherichia coli 2884 by resazurin-based assay. The class given is functional.
Data set [4] has as its system Escherichia coli. Kind of data set: Antibacterial activity against Escherichia coli 5746 by resazurin-based assay. The class given is functional. The method in brief:
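Liquid broth assay in Luria Broth, inoculum plus compound from 0.312 mM DMSO stock. Tested at 5 μM final in triplicate within one experiment. Overnight incubation at 37 °C. Growth read by turbidity or fluorescence, with viability scored using resazurin at 0.002% final.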

Data set [5] relates to Pseudomonas aeruginosa. Kind of data set: Antibacterial activity against Pseudomonas aeruginosa by resazurin-based assay. The class given is functional.
Data set [6] has as its system Staphylococcus aureus. Kind of data set: Antibacterial activity against methicillin-resistant Staphylococcus aureus by resazurin-based assay. It is filed as functional. In short, it runs like this:
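MRSA was grown in Luria Broth liquid culture with diluted inoculum, compound added from a DMSO stock. Plates were incubated overnight at 37 °C and scored for visible growth by turbidity or fluorescence, with resazurin as the viability read-out. Tests were run in triplicate within one experiment.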

Data set [7] relates to Staphylococcus aureus. Kind of data set: Antibacterial activity against methicillin-sensitive Staphylococcus aureus by resazurin-based assay. It is filed as functional.
The test system of data set [8] is Aspergillus fumigatus. Kind of data set: Antifungal activity against Aspergillus fumigatus by resazurin-based assay. It is filed as functional. In short, it runs like this:
(§1)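 Liquid assay in modified RPMI medium: RPMI-1640, Yeast Nitrogen Base, 1.8% glucose, 40 mM HEPES pH 7.1. Compound added from 0.5 mM solution before inoculum. Tested at 5 μM final in triplicate. Amphotericin B curve (0.5−4 μg·mL−1) run as control. Incubated overnight at 37 °C, then viability scored with resazurin at 0.002% final.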

In data set [9] the test system is Aspergillus fumigatus. Kind of data set: Antifungal activity against Aspergillus fumigatus by resazurin-based assay in presence of caspofungin enhancer. It is filed as functional. In short, it runs like this:
as §1

Data set [10] has as its system A549. Kind of data set: Cytotoxicity against human A549 cells after 24 hrs by MTT assay. It is filed as functional, cell-based. In short, it runs like this: (§2)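 MTT assay with cells seeded at 3 × 10^4 cells/well. Compound taken from 1 mM DMSO stock, diluted 1/200 into medium and left on cells 24 h at 37 °C, 5% CO2. MTT then added at 0.5 mg·mL−1 in phenol red-free MEM for 3 h. Formazan dissolved in DMSO and absorbance read at 570 nm.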
Background: Tetrazolium assays rely on reduction of a dye to a coloured formazan, in cell work by metabolically active cells.

The subject of data set [11] is HepG2. Kind of data set: Cytotoxicity against human HepG2 cells after 24 hrs by MTT assay. It is filed as functional, cell-based. In short, it runs like this: as §2
The subject of data set [12] is HT-29. Kind of data set: Cytotoxicity against human HT-29 cells after 24 hrs by MTT assay. The class given is functional, cell-based. In short, it runs like this:
as §2

For data set [13], the system named is MCF7. Kind of data set: Cytotoxicity against human MCF7 cells after 24 hrs by MTT assay. The class given is functional, cell-based. In short, it runs like this:
as §2

Data set [14] can be described thus: Cytotoxicity against human Fa2N-4 cells assessed as growth inhibition at 5 uM after 24 hrs by MTT assay relative to control. The class given is cell-based. Conditions: read-out: GI. The method in brief:
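Fa2N4 healthy liver cells seeded at 3 × 10^4 cells/well. Exposed to compound at 5 μM (1 mM DMSO stock diluted 1/200) for 24 h at 37 °C, 5% CO2. Then 0.5 mg·mL−1 MTT for 3 h, formazan dissolved in DMSO, absorbance at 570 nm. Growth inhibition expressed as percent.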

Data set [15] can be described thus: Cytotoxicity against human Fa2N-4 cells after 24 hrs by MTT assay. The class given is cell-based. Particulars: fa2n-4, 24 h. The method in brief:
as §2

≈ marks a conversion by molar mass, not a printed value. Calls of active or inactive are those of the source. The rule behind the calls is not given here.

One may read the EC50 as the concentration giving half of the maximal effect. In general, MIC80 refers to an inhibitory concentration at the 80% level, which refers to growth in some studies and to a panel of isolates in others.

Regarding `O=C1C[C@](O)(C(Br)Br)C(Br)=C1Br`, the EC50 in [1] worked out at 0.07 µg/mL (≈ 0.164 µM). Besides, the MIC80 in [2] is 8 µg/mL (≈ 18.7 µM); in [3], above 32 µg/mL; in [4], 16 µg/mL (≈ 37.4 µM); in [5], above 10 µg/mL; in data set [6], 16 µg/mL (≈ 37.4 µM); in [7], above 32 µg/mL. For the same molecule, the MIC80 in data set [8] and in data set [9] was above 32 µg/mL in each case. Besides, the outcome in data set [10], in [11], in data set [12] and in data set [13] was inactive. For the same molecule, in data set [14], the inhibition at 24 h, 5 µM worked out at 53%.

In the case of `C[C@@H](O)[C@H]1C(=O)N2C(C(=O)O)=C(SCCNC=N)C[C@H]12` [IMIPENEM ANHYDROUS], the MIC80 in [6] was 8 µg/mL (≈ 26.7 µM).

For `CO[C@@H]1[C@@H](OC(N)=O)[C@@H](O)[C@H](Oc2ccc3c(O)c(NC(=O)c4ccc(O)c(CC=C(C)C)c4)c(=O)oc3c2C)OC1(C)C` [NOVOBIOCIN], the MIC80 in [3] is 0.3 µg/mL (≈ 0.49 µM); in [4] it was 0.1 µg/mL (≈ 0.163 µM).

Regarding `CO[C@H]1/C=C/O[C@@]2(C)Oc3c(C)c(O)c4c(O)c(c(/C=N/N5CCN(C)CC5)c(O)c4c3C2=O)NC(=O)/C(C)=C\C=C\[C@H](C)[C@H](O)[C@@H](C)[C@@H](O)[C@@H](C)[C@H](OC(C)=O)[C@@H]1C` [RIFAMPIN], in data set [2], the MIC80 stood at 1 µg/mL (≈ 1.22 µM).

Take `O=C1C(Br)=C(Br)[C@@](O)(C(Br)Br)[C@@H]1Br`: the EC50 in [1] came out at 0.08 µg/mL (≈ 0.158 µM). In addition, the MIC80 was 16 µg/mL (≈ 31.6 µM) in data set [2]; above 32 µg/mL in data set [3]; 32 µg/mL (≈ 63.2 µM) in [4]; above 10 µg/mL in [5]; 16 µg/mL (≈ 31.6 µM) in data set [6]; above 32 µg/mL in [7]. In addition, the MIC80 in data set [8] and in data set [9] was above 32 µg/mL in each case. In data set [15], the Activity result is “Non-toxic”. Also, the outcome in data set [10], in data set [11], in data set [12] and in data set [13] was inactive.

As for `CC1(C)S[C@@H]2[C@H](NC(=O)Cc3ccccc3)C(=O)N2[C@H]1C(=O)O` [PENICILLIN G], the MIC80 in [7] is 0.01 µg/mL (≈ 0.0299 µM).

Regarding `O=C(O)c1cn(C2CC2)c2cc(N3CCNCC3)c(F)cc2c1=O` [CIPROFLOXACIN], the MIC80 in data set [5] stood at 1.5 µg/mL (≈ 4.53 µM).
